{
  "source": "ChEMBL document CHEMBL4385646",
  "about": "“Structural development of 1H-pyrazolo-[3,4-b]pyridine-4-carboxylic acid derivatives as human peroxisome proliferator-activated receptor alpha (PPARα)-selective agonists” (Bioorg Med Chem Lett, 2019)",
  "key": {"[1]": {"biological_target": "Peroxisome proliferator-activated receptor alpha (Homo sapiens) (UniProt Q07869)", "assay": "Displacement of fluormone pan-PPAR green from GST-tagged human PPARalpha ligand binding domain after 3 hrs by TR-FRET assay"}, "[2]": {"assay": "Metabolic stability in human liver microsomes assessed as parent compound remaining at 0.5 uM after 60 mins in presence of NADPH by LC/MS/MS analysis", "type": "ADME, Microsome", "conditions": "liver microsomes, read-out: Stability", "method_in_brief": "(§1)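 Compound at 0.5 μM incubated with liver microsomes at 37°C for 1 h; result given as percent remaining. Final DMSO 0.2%.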"}, "[3]": {"assay": "Metabolic stability in rat liver microsomes assessed as parent compound remaining at 0.5 uM after 60 mins in presence of NADPH by LC/MS/MS analysis", "type": "ADME, Microsome", "conditions": "liver microsomes, read-out: Stability", "method_in_brief": "as §1"}, "[4]": {"assay": "Effect on cyclophilinA expression in human FLC4 cells after 48 hrs by SYBR green dye-based RT-PCR analysis", "type": "ADME, cell-based"}, "[5]": {"assay": "Solubility of the compound in pH 7.4 PBS at 100 uM incubated for 10 mins under shaking condition by HPLC analysis", "type": "physicochemical", "method_in_brief": "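Aqueous solubility determined in PBS, pH 7.4; reported in μM.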"}, "[6]": {"assay": "Protein binding in human plasma at 20 uM after 5 hrs by LC/MS/MS analysis", "type": "ADME, cell-free", "conditions": "read-out: PPB (converted)", "method_in_brief": "(§2)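 Compound at 20 μM incubated with plasma at 37°C for 5 h; percent bound to protein determined. Final DMSO 0.2%.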"}, "[7]": {"assay": "Protein binding in rat plasma at 20 uM after 5 hrs by LC/MS/MS analysis", "type": "ADME, cell-free", "conditions": "read-out: PPB", "method_in_brief": "as §2"}, "[8]": {"assay": "Apparent permeability from apical to basolateral side in human Caco2 cells at 25 uM measured up to 2 hrs by LC/MS/MS analysis", "type": "ADME, cell-based", "conditions": "Caco-2", "method_in_brief": "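Caco-2 monolayers; permeability measured apical-to-basolateral (A–B) at 25 μM compound, reported as ×10⁻⁶ cm/s.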"}, "[9]": {"biological_target": "T1, Peroxisome proliferator-activated receptor alpha (Mus musculus, UniProt P23204)", "T1 sequence (P23204 whole entry)": "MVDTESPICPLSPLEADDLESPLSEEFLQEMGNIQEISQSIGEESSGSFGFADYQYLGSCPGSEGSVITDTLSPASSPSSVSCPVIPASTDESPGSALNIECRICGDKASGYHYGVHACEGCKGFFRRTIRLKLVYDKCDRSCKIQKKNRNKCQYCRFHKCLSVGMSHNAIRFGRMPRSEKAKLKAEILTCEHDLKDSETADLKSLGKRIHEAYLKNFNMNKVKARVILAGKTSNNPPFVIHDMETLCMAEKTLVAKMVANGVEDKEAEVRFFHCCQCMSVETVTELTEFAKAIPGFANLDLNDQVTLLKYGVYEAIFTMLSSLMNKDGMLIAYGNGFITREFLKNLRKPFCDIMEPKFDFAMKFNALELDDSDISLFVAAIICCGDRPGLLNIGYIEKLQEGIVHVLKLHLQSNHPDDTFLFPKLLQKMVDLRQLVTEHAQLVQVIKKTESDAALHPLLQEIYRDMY", "assay": "Transactivation of mouse GAL4-fused PPARalpha expressed in human HepG2 cells after 24 hrs by dual renilla-luciferase reporter gene assay", "type": "cell-based", "method_in_brief": "(§3)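 HepG2 cells carried GAL4-fused human PPARγ or PPARδ, or mouse or rat PPARα, plus the 4xUAS-tk-luc reporter. Cells treated across a concentration range for 24 h. Luciferase normalized to Renilla activity and expressed as fold induction over vehicle, set as 1.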"}, "[10]": {"biological_target": "T2, Peroxisome proliferator-activated receptor alpha (Homo sapiens, UniProt Q07869)", "T2 sequence (Q07869 whole entry)": "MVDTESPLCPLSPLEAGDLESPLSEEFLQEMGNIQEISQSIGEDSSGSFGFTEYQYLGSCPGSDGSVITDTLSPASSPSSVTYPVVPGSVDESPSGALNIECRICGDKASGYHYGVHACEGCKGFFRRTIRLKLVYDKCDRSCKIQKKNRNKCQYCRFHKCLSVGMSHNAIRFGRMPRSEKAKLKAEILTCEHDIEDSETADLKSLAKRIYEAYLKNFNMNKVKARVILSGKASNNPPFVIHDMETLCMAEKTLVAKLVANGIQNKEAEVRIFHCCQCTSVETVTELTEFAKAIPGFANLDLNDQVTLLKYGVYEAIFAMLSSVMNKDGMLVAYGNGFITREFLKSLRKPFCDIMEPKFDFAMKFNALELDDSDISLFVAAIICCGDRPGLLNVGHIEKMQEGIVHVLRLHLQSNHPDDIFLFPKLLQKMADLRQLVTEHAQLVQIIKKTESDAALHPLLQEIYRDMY", "assay": "Transactivation of human GAL4-fused PPARalpha LBD expressed in human HepG2 cells after 24 hrs by renilla luciferase reporter gene assay", "type": "cell-based"}, "[11]": {"biological_target": "T3, Peroxisome proliferator-activated receptor alpha (Rattus norvegicus, UniProt P37230)", "T3 sequence (P37230 whole entry)": "T1 sequence (P23204 whole entry) with I41L, G50S, V85A, I86V, A88T, S96N, V135A, G207A, D265N", "assay": "Transactivation of rat GAL4-fused PPARalpha expressed in human HepG2 cells after 24 hrs by dual renilla-luciferase reporter gene assay", "type": "cell-based", "method_in_brief": "as §3"}},
  "note": "Residue numbers refer to the chain shown, from its start.",
  "data": [
    {"smiles": "Cc1cc(C(=O)O)c2c(C(C)C)nn(-c3ccc(Cl)cc3)c2n1", "values": [
      {"measurement": "IC50", "setting": "[1]", "result": 4.48, "unit": "µM"},
      {"measurement": "remaining at 1 h, 0.5 µM", "setting": "[2]", "result": 91, "unit": "%"},
      {"measurement": "remaining at 1 h, 0.5 µM", "setting": "[3]", "result": 87, "unit": "%"},
      {"measurement": "Activity", "setting": "[4]", "result": "Non-Toxic"},
      {"measurement": "solubility at 10 min, 100 µM", "setting": "[5]", "result": "> 95", "unit": "µM"},
      {"measurement": "fraction unbound at 5 h, 20 µM", "setting": "[6]", "result": 0.003},
      {"measurement": "fraction unbound at 5 h, 20 µM", "setting": "[7]", "result": 0.01},
      {"measurement": "Papp A→B at 2 h, 25 µM", "setting": "[8]", "result": 51.8, "unit": "×10⁻⁶ cm/s"},
      {"measurement": "EC50", "setting": "[9]", "result": 11.3, "unit": "µM"},
      {"measurement": "EC50", "setting": "[10]", "result": 0.66, "unit": "µM"},
      {"measurement": "EC50", "setting": "[11]", "result": 15.9, "unit": "µM"}
    ]}
  ]
}
